High-throughput results: PubChem BioAssay, several laboratories
Compounds with a hit are over-represented: about 3.5% of the library has one in this group of screens.
FLuc inhib CS: inhibits firefly luciferase, flagging false hits in luciferase inhibition screens | P08659 | ATPLite firefly luciferase biochemical luminescence, 10 min | inhibition, % at 10 µM | 1.5% of 200,000 active;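 active means inhibition above about 50% when tested at 10 µM, limit read from the data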
Target sequence (P08659 whole entry, looked up): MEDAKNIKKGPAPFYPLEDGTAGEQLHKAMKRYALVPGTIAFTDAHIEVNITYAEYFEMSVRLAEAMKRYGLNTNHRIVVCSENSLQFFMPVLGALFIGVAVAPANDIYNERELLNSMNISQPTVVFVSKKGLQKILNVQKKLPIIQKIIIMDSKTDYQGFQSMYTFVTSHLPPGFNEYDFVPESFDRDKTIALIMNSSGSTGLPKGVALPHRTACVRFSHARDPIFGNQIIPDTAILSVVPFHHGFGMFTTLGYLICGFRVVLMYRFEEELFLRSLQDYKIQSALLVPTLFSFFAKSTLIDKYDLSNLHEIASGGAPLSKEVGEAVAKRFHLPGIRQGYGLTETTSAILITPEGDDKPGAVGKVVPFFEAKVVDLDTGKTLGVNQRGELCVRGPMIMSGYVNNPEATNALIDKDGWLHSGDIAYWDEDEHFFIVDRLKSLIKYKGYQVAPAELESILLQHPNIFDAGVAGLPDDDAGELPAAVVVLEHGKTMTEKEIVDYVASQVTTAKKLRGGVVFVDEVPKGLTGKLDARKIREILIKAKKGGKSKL
Pf gametocyte: P. falciparum stage V gametocyte viability inhibition. P. falciparum stage V gametocytes, ATP luminescence, 24 h. inhibition, % at 10.9 µM. 0.065% of 150,000 active. AID 743093;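 active means inhibition above the mean plus 3 SD of compounds within the control limits, set per campaign, cut at about 38% in these data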;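 further: 0% = DMSO wells and 100% = medium only without gametocytes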
STAT1 act: STAT1 signaling activation; NIH 3T3 STAT1-luciferase reporter, IFN-gamma, luminescence; 100% = IFN-gamma alone, no compound; activation (% of control), % at 5.5 µM; 2.6% of 200,000 active; AID 932;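 active means activation above the screen-wide mean activation plus 3 SD, cut at about 130% in these data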;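 further: raw ratio to IFN-gamma control signal so 100% means no change and 0% no light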
APP 5'UTR act: APP 5'UTR luciferase reporter activation; activation, % at 2 µM; 1% of 190,000 active; SH-SY5Y APP 5'UTR luciferase reporter, luminescence; zero percent = DMSO vehicle wells;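 active means activation above a set limit, based on mean plus 3 SD of controls, cut at about 140% in these data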
FLuc stim CS: firefly luciferase counter-screen for stimulation assays | 200,000 tested, under 10 active | P08659 | activation factor at 10 µM | AID 1027 | ATPlite luciferase biochemical, luminescence, 10 min; 0 = ATP-free wells, 1 = DMSO control;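 active means luciferase activation factor, scaled between plate controls, of at least 2 with compound at 10 µM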
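Assay system: Luciferase/luciferin detection reagent, cell-free biochemical luciferase assay / Also added: ATP substrate / Schedule: 10 min at ambient temperature / Measured by: luminescence measurement of luciferase light output / Benchmarks: low control with PBS replacing ATP, high control enzyme plus ATP without compound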
NF-kB neuron act: NF-kB expression increase, human neuronal cells | NF-kB reporter expression; active compounds read high | fold change at 12.5 µM | 1.6% of 190,000 active | AID 1239; in the data active means fold change above about 3.3
* hit, by the source's call; · = no result shown.

SMILES	FLuc inhib CS	Pf gametocyte	STAT1 act	APP 5'UTR act	FLuc stim CS	NF-kB neuron act
Cc1occc1C(=O)Nc1ccc(Br)cc1F	4	·	130*	26	1	1.8
CNc1ncc(C(=O)c2ccc(F)cc2)s1	14	3	128	39	0.9	2
C1=Cc2ccccc2Nc2ccccc21	·	-2	·	·	·	·
C/C(=N/O)c1ccccn1	-9	·	99	-2	1.1	1.1
CCc1ccc(N=C2N=C(N)c3ccccc32)cc1	92*	8	122	22	0.1	1.9
O=C(CC(Nc1ccc(F)cc1)C(=O)O)c1ccccc1 (stereo unspecified)	87*	·	148*	89	0.1	5.7*
Cc1cccc(OCC(=O)O/N=C(\N)c2ccccn2)c1	6	19	128	69	0.9	2.2
CN(C)S(=O)(=O)c1ccc(C(=O)NCCOc2ccccc2)cc1	-8	·	131*	·	1.1	2.8
Cc1ccc(C)c(NC(=O)CCN2CCCCC2)c1	·	24	·	·	·	·
CCOc1cc(C(=O)Nc2cc(C)on2)cc(OCC)c1OCC	-4	3	95	10	1	0.99
O=C(NCc1ccco1)c1ccc(Oc2ccccc2)cc1	11	-15	127	14	0.9	1.6
C=CCn1c(C)cc(C(=O)COc2ncnc3sccc23)c1C	58*	·	107	182*	0.4	2.8
COc1ccc2nc(NC(=O)CSc3nnnn3C)sc2c1	16	-10	142*	60	0.8	2.2
COc1ccc(CCNC(=O)c2cc(-c3ccccc3)on2)cc1OC	-1	-5	100	-7	1	2.1
CCn1c(-c2cc(-c3ccc(OC(C)C)cc3)nc3ccccc23)n[nH]c1=S	72*	·	113	37	0.3	2.1
O=C1C(C=Nc2ccccc2O)=C(O)c2ccccc21	85*	-23	98	114	0.2	5*
O=C(Cc1ccc(Cl)cc1)NCCc1ccc(F)cc1	·	-22	·	·	·	·
CC(C)(C)c1cc(NC(=O)COc2ccc(Br)cc2)n(-c2ccccc2)n1	-7	·	89	·	1.1	0.55
N#Cc1cc(-c2ccccc2)oc1NC(=O)c1ccco1	24	·	107	5	0.8	1.2
Oc1c(CN2CCCCC2)cc(COCc2ccccc2)c2cccnc12	-1	-13	100	-85	1	3.8*
Cc1occc1C(=O)NNC(=O)Nc1ccc(F)cc1F	0	-18	103	-13	1	1
O=c1oc2ccccc2cc1-c1cn2cccnc2n1	44	17	140*	55	0.6	2.6
O=C(O)Cn1c(O)c(C=Nc2ccccc2)sc1=S	-2	16	102	16	1	1.1
CN=c1scc(-c2ccc(OC)cc2)n1/N=C(\C)c1cccnc1	19	-12	107	56	0.8	1.5
CC(C)c1ccc(NC(=O)c2cccnc2)cc1	23	·	143*	103	0.8	2.7
SMILES	FLuc inhib CS	Pf gametocyte	STAT1 act	APP 5'UTR act	FLuc stim CS	NF-kB neuron act
C=CC[C@@H](Cc1ccc(F)cc1)C(=O)OC[C@@H]1CCCN1C(=O)[C@@H](CC=C)CC(=O)N(CCO)Cc1ccccc1	·	15	·	·	·	·
O=C(CCS(=O)(=O)c1ccccc1)Nc1ccc2c(c1)OCO2	-2	-2	136*	-2	1	2.2
O=C(c1cc(-c2ccc(Cl)c(Cl)c2)on1)N1CCCC1	1	·	103	68	1	2
O=c1ccnc(S/C=C/c2ccccc2)[nH]1	63*	·	97	1	0.4	1.4
CC(C)CCOc1ccc(C(=O)N2CCCC2C(=O)O)cc1 (stereo unspecified)	-10	6	94	0	1.1	1.1
CCC(C)NS(=O)(=O)c1ccc(NC(=O)c2cccs2)cc1 (stereo unspecified)	-8	-11	100	2	1.1	0.98
Cc1ccc(N(C(C)C(=O)NCc2ccncc2)S(C)(=O)=O)cc1C (stereo unspecified)	-4	-15	97	7	1	1.2
COc1ccccc1N1CCN(C(=O)c2cc(-c3cccc(Cl)c3)on2)CC1	-2	·	103	-1	1	1
CCOC(=O)c1sc(Nc2ccccc2Cl)nc1C	·	-26	·	·	·	·
Cc1ccc2c(CC(=O)NC3CCCc4ccccc43)coc2c1 (stereo unspecified)	2	·	100	4	1	0.92
CN(C)c1ccc(NC(=O)COC(=O)CCC(=O)c2ccc(F)cc2)cc1	51*	5	102	7	0.5	0.94
COc1ccc2nc(/N=C/c3c(C)[nH]n(-c4ccc(C)cc4)c3=O)sc2c1	59*	1	103	37	0.4	1.1
Cc1ccc(Nc2nc(N)c([N+](=O)[O-])c(NCc3ccco3)n2)cc1C	-5	·	139*	50	1	1.2
Cc1cc(=O)oc2cc(Oc3ncccn3)ccc12	-6	-8	98	1	1.1	1.1
Fc1cccc(F)c1/C=C/c1ccc2ccccc2n1	82*	-23	103	166*	0.2	4.4*
CCOC(=O)c1cc(C(=O)Nc2ccc(C)c(F)c2)nn1C	1	·	135*	70	1	3.2
O=C(Nc1ccc(Cl)cc1Cl)C1=Cc2ccccc2OC1	24	·	141*	221*	0.8	5.9*
O=C(/C=C/c1cccs1)Nc1ccc(Br)cn1	14	-29	178*	-92	0.9	5.6*
O=[N+]([O-])c1ccc2nc(-c3ccccc3)n(OCc3ccc(Cl)cc3)c2c1	4	2	120	40	1	5.1*
CCCN(CCC)CCCNC(=O)C1c2cc(OC)c(OC)cc2C(=O)N(C)C1c1cccnc1 (stereo unspecified)	2	6	104	-11	1	1.2
COc1ccc(CCNC(=O)c2sc3cc(C)ccc3c2Cl)cc1	-8	·	96	8	1.1	1.1
COc1ccccc1-c1noc(-c2cccs2)n1	33	·	130*	101	0.7	3.8*
Cn1c(N)c(C(=O)COC(=O)C2CCC(C(C)(C)C)CC2)c(=O)n(C)c1=O (stereo unspecified)	0	-22	98	2	1	0.73
CCCCN1C(=O)/C(=C2\SC(N3CCCCC3)=NC2=O)c2ccccc21	55*	-20	125	40	0.5	0.76
O=c1cc(O)c(-c2ccccc2Cl)c(Cl)[nH]1	-8	·	97	-2	1.1	0.96
CCC(COC)NC(=O)c1ccc(OC)c(OC2CCN(C(C)=O)CC2)c1 (stereo unspecified)	·	9	·	·	·	·
COc1ccc(Br)cc1CNC(=O)CCc1nc(-c2ccc(C)cc2)no1	-6	·	109	-1	1.1	1.2
Cc1ccc(/C=C/C(=O)Nc2ccc(N(C)C)cc2)o1	67*	·	114	80	0.3	1.1
CSc1ccc(-c2cc(=O)c3ccccc3o2)cc1	35	·	134*	142*	0.7	3.1
COc1ccc(C2CC(c3c(O)cc(C)oc3=O)=NCCS2)c(OC)c1 (stereo unspecified)	38	·	136*	-93	0.6	5.8*
